bIAP act: increases bovine intestinal alkaline phosphatase activity; purified bovine IAP, CDP-star luminescence, 30 min; hits give high values; fold of DMSO-control signal, blank-subtracted; activation factor at 20 µM; 200,000 compounds, 0.17% hits; AID 1016;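 active = activation factor of 2 or more at 20 µM, a signal rise over negative controls twice the positive control's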
mIAP activ: mouse IAP activation. muIAP, CDP-Star luminescence, 30 min; hits give high values; 1 = vehicle-only enzyme signal, 0 = enzyme-free wells. activation factor at 10 µM. 330,000 compounds, 0.24% hits. AID 2805;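 active = activation factor of at least 2 at 20 µM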
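Assay system: mouse IAP enzyme; reagent: chemiluminescent substrate CDP-Star; dosing: test compounds delivered from DMSO solution; schedule: 30 min at room temperature; measured by: luminescence from enzymatic CDP-Star hydrolysis; controls: DMSO-only wells and no-enzyme negative control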
hIAP inh: human IAP inhibition; P09923; purified IAP, CDP-Star luminescence, 30 min; inhibition, % at 10 µM; 330,000 compounds, 0.12% hits; AID 2544;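 active = inhibition reaching a set limit with compound at 10 µM in the primary screen, cut at about 35% in these data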;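 note: plate controls were DMSO wells with enzyme for no effect and no-enzyme buffer wells for full effect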
Target sequence (P09923 whole entry, looked up): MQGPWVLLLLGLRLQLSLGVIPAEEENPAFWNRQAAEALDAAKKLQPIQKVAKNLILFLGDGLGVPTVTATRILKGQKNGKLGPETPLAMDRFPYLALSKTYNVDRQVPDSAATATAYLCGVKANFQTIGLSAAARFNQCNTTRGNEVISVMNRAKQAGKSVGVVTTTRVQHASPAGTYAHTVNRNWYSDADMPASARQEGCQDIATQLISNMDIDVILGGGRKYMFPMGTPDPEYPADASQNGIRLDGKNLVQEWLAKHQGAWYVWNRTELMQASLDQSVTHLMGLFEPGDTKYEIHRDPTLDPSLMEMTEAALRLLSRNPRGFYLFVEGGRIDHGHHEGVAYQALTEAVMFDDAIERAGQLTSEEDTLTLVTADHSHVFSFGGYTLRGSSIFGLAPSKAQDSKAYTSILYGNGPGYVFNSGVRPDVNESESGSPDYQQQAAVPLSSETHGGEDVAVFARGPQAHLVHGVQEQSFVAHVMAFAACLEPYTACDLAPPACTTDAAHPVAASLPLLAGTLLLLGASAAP
bIAP inhibitor: blocks bovine intestinal alkaline phosphatase activity; purified bovine IAP, CDP-star luminescence, 30 min; inhibition, % at 20 µM; 190,000 tested, under 10 active; AID 1019;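 active = over 50% inhibition of intestinal alkaline phosphatase at 20 µM in the single-dose screen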
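test system = bovine IAP enzyme | medium = DEA buffer 100 mM, pH 9.8, with MgCl2 1.0 mM, ZnCl2 0.02 mM | detection = luminescence | dosing = single compound dose of 20 µM, 2% DMSO final | incubation = 30 min reaction at room temperature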
hIAP activ: human IAP activation; purified human IAP, CDP-Star luminescence, 30 min; hits give high values; 1 = vehicle-only enzyme, 0 = enzyme-free background; activation factor at 10 µM; 330,000 compounds, 0.16% hits; AID 2524;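 active = activation factor of the enzyme at least 2-fold when tested at 20 µM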
mIAP inh: mouse IAP inhibition; 330,000 compounds, 0.2% hits; purified mouse IAP, CDP-Star luminescence, 30 min; inhibition, % at 10 µM; AID 2806;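 active = inhibition of at least 40% at 10 µM in the primary screen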;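 note: plate controls were DMSO with enzyme for no effect and no enzyme wells for full effect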
* marks the source's active call; other numbers are inactive results; i = inactive; x = no result given. Sampled rows, rich in hits. Any-hit rate of the full collection: about 0.79%.

SMILES	bIAP act	mIAP activ	hIAP inh	bIAP inhibitor	hIAP activ	mIAP inh
Cc1cc(C(=O)OCC(=O)Nc2ccccc2[N+](=O)[O-])c2ccccc2n1	2.1*	1	15	-108	0.85	-4
Cc1cccc(NC(=S)NCC(C)CSc2ccc(Cl)cc2)c1 (stereo unspecified)	0.7	3.2*	-38	35	1.4	-225
Cn1c(-c2ccc3c(c2)OCO3)cnc1NCc1ccc(Cl)cc1	6.4*	0.91	7	i	0.93	9
CCC(=O)Nc1cccc(C2=NN(c3ccccc3)C(c3ccc(OC)cc3)C2)c1 (stereo unspecified)	x	2.7*	-39	x	1.4	-173
O=C1CSC(c2cccc([N+](=O)[O-])c2)N1Cc1ccccc1 (stereo unspecified)	x	0.98	9	x	0.91	2
C[C@H](CO)N1C[C@H](C)[C@H](CN(C)S(=O)(=O)c2ccccc2)Oc2ccc(NC(=O)NC3CCCCC3)cc2CC1=O	x	2.7*	0	x	1	-171
Cc1oc(-c2cc(Cl)cc(Cl)c2)cc1C(=O)NCCc1ccccc1	0.9	3.6*	-11	6	1.1	-263
Cc1ccc(-n2cnc3cc(NCc4cccs4)ccc32)cc1	22*	0.98	-3	i	1	2
CC(C)Oc1ccc(S(=O)(=O)N2CCOCC2)cc1NC(=O)C1=COCCO1	x	0.97	-5	x	1	3
Cc1c(NC(=O)/C=C/c2ccc(S(=O)(=O)N3CCOCC3)cc2)c(=O)n(-c2ccccc2)n1C	1	0.95	6	-4	0.94	5
O=C(Nc1ccccc1N1CCOCC1)c1cccc(Oc2ccccc2)c1	x	0.99	-1	x	1	1
CCCC(=O)Nc1ccc(C(=O)N/N=C/c2ccc([N+](=O)[O-])o2)cc1	1.4	0.6	-28	-38	1.3	40*
CCN(Cc1ccc2c(c1)OCCO2)C(=O)CN1C(=O)NC2(CCc3ccccc32)C1=O (stereo unspecified)	x	1	10	x	0.9	-2
CCOC(=O)c1ccc(NC(=S)NCc2ccc(F)cc2)cc1	x	2.3*	6	x	0.94	-131
CCCCCCCCCCCCCCCCn1cc[n+](CC(C)=O)c1	5.2*	x	x	-417	x	x
CC1CCCN(C(=O)COC(=O)CNC(=O)c2ccc(Br)cc2)C1 (stereo unspecified)	x	0.92	18	x	0.82	8
CCCCCCc1ccc(N2C[C@H](CCCCC)[C@@H](CC(=O)NCc3ccc(OC)cc3)C2=O)cc1	x	2.3*	5	x	0.95	-126
COc1ccc(CNCc2ccccc2[N+](=O)[O-])cc1OC	x	1.1	-20	x	1.2	-6
Cn1nc(-c2ccc(C(=O)NCCO)cc2)c2ccccc2c1=O	x	1.1	-18	x	1.2	-12
COc1cccc(CNC(=O)CCC2CCCN(C(=O)c3cc(C)on3)C2)c1 (stereo unspecified)	1	1.1	-5	-1	1.1	-14
N#C/C(=C/c1ccc(-c2ccc(S(N)(=O)=O)cc2)o1)c1nc2ccccc2s1	1	0.43	9	-4	0.91	57*
COc1ccc(-n2cc(CNCc3cccnc3)c(-c3cccc(F)c3)n2)cc1	1.1	0.98	6	-7	0.94	2
COc1ccc(NC(=O)N/C=C/c2ccc(Cl)cc2)cc1	1	1.1	-12	-3	1.1	-9
Cc1ccc(C(O)c2nc3ccccc3n2C(C)C)cc1 (stereo unspecified)	2.5*	1	3	-149	0.97	-3
CC(=O)NC(=S)Nc1ccc(S(=O)(=O)Nc2nc(C)cc(C)n2)cc1	1	1	7	-4	0.93	0
COc1ccc(/C=N/Nc2cc(=O)n(C)c(=O)n2C)cc1OC	2*	1	-18	-96	1.2	-2

Assay outcomes from PubChem BioAssay.
